pEC50: −log10 of the molar value.
Tests used:
Assay type in all cases: functional
Cavia porcellus [1] = species: Cavia porcellus; assay: Inhibition of electrically induced contractions on the guinea pig ileum; details: read-out: ED50 (the source's name)
Summary of the method: (§1)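 Guinea pig ileum contractions evoked by coaxial stimulation at 0.1 Hz, 0.5-ms pulses, supramaximal voltage, recorded isometrically; dose-response curves built with 15-min washout between doses.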

Mus musculus [2] = assay: Antinociceptive activity of perorally administered compound (20 mg) in phenyl-p-benzoquinone induced writhing mice
Summary of the method: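 Female CD1 mice (Charles River), groups of five to six, dosed orally by blunt intragastric needle (10 mL kg-1) 30 min before ip PBQ at 2.5 mg kg-1. Abdominal constrictions/hind-limb extensions were counted over 2.5 min starting 10 min after PBQ. ED50 is the dose halving writhes versus vehicle, estimated by linear regression.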

Mus musculus [3] = species: Mus musculus; assay: Dose ratio in the presence and absence of the peripheral opioid antagonist in N-methyl-nalorphine in AA writhing mice
Summary of the method: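 Acetic acid (0.6%, ip) writhing in male TFW mice; N-methylnalorphine 11.5 mg kg-1 ip 20 min before subcutaneous agonist. Writhes counted 5 min from 15 min post-irritant. Dose ratio taken as the shift between parallel regression lines with and without antagonist.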

Mus musculus [4] = assay: Antinociceptive activity of subcutaneously administered compound in acetic acid (AA) induced writhing mice; details: sc
Summary of the method: (§2)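 Male TFW mice, groups of five to six, given drug subcutaneously (10 mL kg-1), then ip acetic acid 0.6% at 25 mL kg-1. Writhes counted for 5 min beginning 15 min after acetic acid. ED50 = dose reducing writhes 50% versus vehicle, by linear regression.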

Rodentia sp. [5] = assay: Antinociceptive activity in the hot plate test (central activity) in rodents, when compound administered subcutaneously at 10 mg
Summary of the method: (§3)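 Male CFLP mice, groups of five to six, placed on a copper surface held at 55 °C; latency to paw licking/shaking or jumping recorded, 30-s cut-off. Drug given subcutaneously at 10 mL kg-1. ED50 = dose doubling response latency versus vehicle, by parallel-line probit analysis.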

Mus musculus [6] = assay: Antinociceptive activity of subcutaneously administered compound in phenyl-p-benzoquinone induced writhing mice
Summary of the method: (§4)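 Groups of five to six female CD1 mice given drug subcutaneously (10 mL kg-1) 30 min before ip phenyl-p-benzoquinone 2.5 mg kg-1. Writhes (abdominal constrictions/hind-limb extensions) counted over 2.5 min from 10 min post-PBQ. ED50, the dose giving 50% fewer writhes than vehicle, from linear regression.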

Rodentia sp. [7] = assay: Antinociceptive activity in the hot plate test (central activity) in rodents, when compound administered subcutaneously at; details: sc
Summary of the method: (§5)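 Male CFLP mice (Hacking and Churchill), groups of five to six, dosed sc at 10 mL kg-1 and placed on a copper surface held at 55 °C. Signs of discomfort (paw licking/shaking, jumping) were scored, with a 30-s cut-off. ED50 is the dose doubling response latency versus vehicle, estimated by parallel-line probit analysis.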

Mus musculus [8] = assay: Antinociceptive activity of perorally administered compound in phenyl-p-benzoquinone induced writhing mice; details: po
Summary of the method: (§6)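 Female CD1 mice, groups of five to six, dosed orally by blunt intragastric needle (10 mL kg-1) 30 min before ip phenyl-p-benzoquinone 2.5 mg kg-1. Abdominal constrictions/hind-limb extensions counted over 2.5 min starting 10 min after PBQ. ED50 = dose halving writhes versus vehicle, by linear regression.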

Mus musculus [9] = assay: (§7) Antinociceptive activity in the hot plate test (central activity) in rodents, when compound administered subcutaneously at 50 mg; summary of the method: as §5
Mus musculus [10] = assay: Antinociceptive activity of subcutaneously administered compound (30 mg) in acetic acid (AA) induced writhing mice; summary of the method: as §2
Mus musculus [11] = assay: (§8) Antinociceptive activity of subcutaneously administered compound (1 mg) in phenyl-p-benzoquinone induced writhing mice
Summary of the method: (§9)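 Female CD1 mice (Charles River), groups of five to six, given vehicle or drug sc (10 mL kg-1) 30 min before ip phenyl-p-benzoquinone at 2.5 mg kg-1 (10 mL kg-1). Writhes were counted for 2.5 min from 10 min post-irritant. ED50, the dose giving a 50% reduction in writhes relative to vehicle, was obtained by linear regression.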

Mus musculus [12] = assay: (§10) Antinociceptive activity of subcutaneously administered compound (10 mg) in phenyl-p-benzoquinone induced writhing mice; summary of the method: as §9
Mus musculus [13] = assay: Antinociceptive activity of subcutaneously administered compound (100 mg) in acetic acid (AA) induced writhing mice; summary of the method: as §2
Mus musculus [14] = assay: as §8; summary of the method: as §4; remark: listed apart in the source
Rodentia sp. [15] = assay: Antinociceptive activity in the hot plate test (central activity) in rodents, when compound administered subcutaneously at 100 mg; summary of the method: as §3
Mus musculus [16] = assay: as §10; summary of the method: as §4; remark: listed apart in the source
Mus musculus [17] = assay: Antinociceptive activity of perorally administered compound (50 mg) in phenyl-p-benzoquinone induced writhing mice; summary of the method: as §6
Cavia porcellus [18] = assay: Inhibition of electrically induced contractions on the guinea pig ileum at […] after dosing.; summary of the method: as §1
Rodentia sp. [19] = assay: as §7; summary of the method: as §3
Rodentia sp. [20] = assay: Antinociceptive activity in the hot plate test (central activity) in rodents, when compound administered subcutaneously at 20 mg; summary of the method: as §3
Mus musculus [21] = assay: Antinociceptive activity of subcutaneously administered compound (20 mg) in acetic acid (AA) induced writhing mice; summary of the method: as §2
Mus musculus [22] = assay: Antinociceptive activity of subcutaneously administered compound (3 mg) in acetic acid (AA) induced writhing mice; summary of the method: as §2
Mus musculus [23] = assay: Antinociceptive activity of subcutaneously administered compound (10) in phenyl-p-benzoquinone induced writhing mice; summary of the method: as §4
[24] = Mus musculus, sc, read-out: ED50

SMILES | pEC50 (Cavia porcellus [1]) | Inhibition (Mus musculus [2]) [%] | Ratio (Mus musculus [3]) | ED50 (Mus musculus [4]) [mg/kg] | ED50 (Mus musculus [6]; [24]) [mg/kg] | other results
CC(=O)O.CCN(CCc1ccc(Br)cc1)C(=O)CNC(=O)[C@@H](CCCN=C(N)N)NC(=O)[C@H](Cc1ccc(O)cc1)N=C(N)N | 6.67 | 15 | 1.5 | 0.35 | 3.4 | Inhibition (Rodentia sp. [5]): 0%
CC(=O)O.CCN(CCc1ccccc1F)C(=O)CNC(=O)[C@@H](CCCN=C(N)N)NC(=O)[C@H](Cc1ccc(O)cc1)N=C(N)N | 7.61 |  | 9.8 | 0.17 | 0.9 | ED50 (Rodentia sp. [7]): 22.2 mg/kg; ED50 (Mus musculus [8]): ~50 mg/kg
CC(=O)O.CCN(Cc1ccc(F)cc1)C(=O)CNC(=O)[C@@H](CCCN=C(N)N)NC(=O)[C@H](Cc1ccc(O)cc1)N=C(N)N | 7.34 | 12 | 6.4 | 0.32 |  | ED50 (Mus musculus [6]): 1.7 mg/kg; Inhibition (Mus musculus [9]): 0%
CC(=O)O.CCN(CCc1ccc(S(N)(=O)=O)cc1)C(=O)CNC(=O)[C@@H](CCCN=C(N)N)NC(=O)[C@H](Cc1ccc(O)cc1)N=C(N)N | 5.31 |  |  |  |  | Inhibition (Mus musculus [10]): 0%
CC(=O)O.CCN(CCc1ccc2ccccc2c1)C(=O)CNC(=O)[C@@H](CCCN=C(N)N)NC(=O)[C@H](Cc1ccc(O)cc1)N=C(N)N |  | 0 |  |  |  | Inhibition (Mus musculus [11]): 11%
CC(=O)O.CCN(CCc1ccccc1C(F)(F)F)C(=O)CNC(=O)[C@@H](CCCN=C(N)N)NC(=O)[C@H](Cc1ccc(O)cc1)N=C(N)N | 7.55 | 0 |  |  |  | Inhibition (Mus musculus [12]): 40%
CC(=O)O.CCN(CCc1ccc(Br)cc1)C(=O)CNC(=O)[C@@H](CCCN=C(N)N)NC(=O)[C@@H](N)Cc1ccc(O)cc1 | > 7.00 | 0 |  |  |  | Inhibition (Mus musculus [13]): 0%; Inhibition (Mus musculus [14]): 10%; Inhibition (Rodentia sp. [15]): 0%
CC(=O)O.CCN(Cc1ccc([N+](=O)[O-])cc1)C(=O)CNC(=O)[C@@H](CCCN=C(N)N)NC(=O)[C@@H](N)Cc1ccc(O)cc1 | 8.01 |  | 2.8 | 0.02 |  | Inhibition (Mus musculus [16]): 0%; Inhibition (Mus musculus [17]): 0%; Inhibition (Mus musculus [9]): 0%
CC(=O)O.CCN(CCc1ccc(S(N)(=O)=O)cc1)C(=O)CNC(=O)[C@@H](CCCN=C(N)N)NC(=O)[C@@H](N)Cc1ccc(O)cc1 | 4.96 |  |  |  |  | Inhibition (Mus musculus [13]): 0%
CC(=O)O.CCN(CCc1ccc([N+](=O)[O-])o1)C(=O)CNC(=O)[C@@H](CCCN=C(N)N)NC(=O)[C@@H](N)Cc1ccc(O)cc1 |  | 0 |  |  |  | Inhibition (Mus musculus [14]): 0%
CC(=O)O.CCN(CCNC(=O)[C@@H](CCCN=C(N)N)NC(=O)[C@@H](N)Cc1ccc(O)cc1)CCc1ccc([N+](=O)[O-])cc1 |  |  |  |  |  | Inhibition (Cavia porcellus [18]): 25%
CC(=O)O.CCN(Cc1ccccc1[N+](=O)[O-])C(=O)CNC(=O)[C@@H](CCCN=C(N)N)NC(=O)[C@@H](N)Cc1ccc(O)cc1 | 6.28 |  | 2.8 | 6.1 | 60.3 | Inhibition (Rodentia sp. [19]): 0%
CC(=O)O.CCN(CCc1ccccc1F)C(=O)CNC(=O)[C@@H](CCCN=C(N)N)NC(=O)[C@@H](N)Cc1ccc(O)cc1 | 7.66 |  | 13.3 | 0.3 | 13.7 | Inhibition (Rodentia sp. [5]): 0%; Inhibition (Mus musculus [17]): 0%
CC(=O)O.CCN(Cc1ccc(F)cc1)C(=O)CNC(=O)[C@@H](CCCN=C(N)N)NC(=O)[C@@H](N)Cc1ccc(O)cc1 | 7.20 |  | 3.9 | 0.09 | 10.4 | Inhibition (Rodentia sp. [20]): 0%
CC(=O)O.CCN(CCc1cccs1)C(=O)CNC(=O)[C@@H](CCCN=C(N)N)NC(=O)[C@@H](N)Cc1ccc(O)cc1 |  | 21 |  |  |  | Inhibition (Mus musculus [14]): 0%
CC(=O)O.CCN(CCc1ccc([N+](=O)[O-])cc1)C(=O)CNC(=O)[C@@H](CCCN=C(N)N)NC(=O)[C@@H](N)Cc1ccc(O)cc1 | 7.31 |  | 4.5 | 3.1 | 17.5 | ED50 (Mus musculus [8]): 43.5 mg/kg; Inhibition (Rodentia sp. [15]): 0%
CC(=O)O.CCN(CCCc1ccc([N+](=O)[O-])cc1)C(=O)CNC(=O)[C@@H](CCCN=C(N)N)NC(=O)[C@@H](N)Cc1ccc(O)cc1 | 5.74 |  |  |  |  | Inhibition (Mus musculus [10]): 0%
CC(=O)O.CCN(CCc1ccc(Cl)c(Cl)c1)C(=O)CNC(=O)[C@@H](CCCN=C(N)N)NC(=O)[C@@H](N)Cc1ccc(O)cc1 | 7.90 | 0 | 0.5 |  | 4.7 | Inhibition (Rodentia sp. [15]): ~100%; Inhibition (Mus musculus [21]): 0%
CC(=O)O.CCN(CCc1ccccc1[N+](=O)[O-])C(=O)CNC(=O)[C@@H](CCCN=C(N)N)NC(=O)[C@@H](N)Cc1ccc(O)cc1 | 6.93 |  | 6.4 | 2.7 | 31 | Inhibition (Rodentia sp. [20]): 0%; Inhibition (Mus musculus [17]): 0%
CC(=O)O.CCN(CCc1ccncc1)C(=O)CNC(=O)[C@@H](CCCN=C(N)N)NC(=O)[C@@H](N)Cc1ccc(O)cc1 | 6.24 |  |  |  |  | Inhibition (Mus musculus [22]): 0%
CC(=O)O.CCN(CCc1ccc2ccccc2c1)C(=O)CNC(=O)[C@@H](CCCN=C(N)N)NC(=O)[C@@H](N)Cc1ccc(O)cc1 |  | 0 |  |  |  | Inhibition (Mus musculus [14]): 27%
CC(=O)O.CCN(Cc1ccc(-c2ccccc2)cc1)C(=O)CNC(=O)[C@@H](CCCN=C(N)N)NC(=O)[C@@H](N)Cc1ccc(O)cc1 |  | 0 |  |  |  | Inhibition (Mus musculus [14]): 13%
CC(=O)O.CCN(CCc1ccco1)C(=O)CNC(=O)[C@@H](CCCN=C(N)N)NC(=O)[C@@H](N)Cc1ccc(O)cc1 |  | 0 |  |  |  | Inhibition (Mus musculus [14]): 0%
CC(=O)O.CCN(CCc1ccccc1C(F)(F)F)C(=O)CNC(=O)[C@@H](CCCN=C(N)N)NC(=O)[C@@H](N)Cc1ccc(O)cc1 | 7.14 | 0 |  |  |  | Inhibition (Mus musculus [23]): 33%
CC(=O)O.CCN(CCc1ccc([N+](=O)[O-])o1)C(=O)CNC(=O)[C@@H](CCCN=C(N)N)NC(=O)[C@H](Cc1ccc(O)cc1)N=C(N)N |  | 15 |  |  |  | Inhibition (Mus musculus [14]): 17%

Source: ChEMBL document CHEMBL1124464, “Peripherally acting enkephalin analogues. 2. Polar tri- and tetrapeptides” (1989)
